Jurkat tox 60K = cytotoxicity toward Jurkat T cells, primary screen, cytotoxicity control, cell-based, Jurkat E6.1, 60K MLSMR library; inhibition, % at 4 µM; actives 1.2% (n = 56,000); Jurkat E6.1 viability, ATP luminescence, 48 h; AID 463, 2006;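 active = inhibition above the mean inhibition of all tested compounds plus 3 SD, cut at about 28% in these data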
Fibroblast inh = antiproliferative effect on LL 47 fibroblasts – human, LL 47 cells, CellTiter-Glo luminescence, primary screen; LL 47 human lung fibroblast viability, ATP luminescence; hits give low values; viability, % at 10 µM; actives 1.1% (n = 85,000); AID 719, 2007;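 active = viability at or below 50% in the single dose screen; inactive = viability above 50%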;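 also: compound exposure lasted 72 h before the ATP readout; 100% = median luminescence of untreated cell-only wells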
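Benchmarks: Cell-only wells, no compound | Test system: LL 47 human lung fibroblasts, passage 12 or lower | Input: 1,150 cells/well | Measured by: CellTiter-Glo luminescence measuring cellular ATP | Medium: IMEM, 15% FBS supplement | Schedule: Overnight attachment after seeding, then 72 h compound exposure at 37 °C | Doses: Compound addition at 0.1% DMSO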
Ecoli tolC = growth inhibitors of E. coli tolC mutant, primary screen, strain BW25113 ΔtolC::kan, 384-well. OD615. growth inhibition, % at 10 µM (by protocol). actives 2.2% (n = 65,000);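 active = growth inhibition at or above a cutoff equal to the mean over every tested compound plus 3 SD, cut at about 60% in these data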;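 also: growth measured after 20 h incubation at 37 °C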
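Signal: optical density read at 615 nm; Assay system: E. coli ΔtolC::kan strain BW25113; Times: 20 h incubation with compound, 37 °C; Dosing: 10 µM final, single dose.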
H69AR inhibit = proliferation blockers of H69AR lung cancer cells, primary screen, cell-based, human, 86K library. H69AR lung tumor viability, ATP luminescence, 72 h; hits give low values. actives 6% (n = 85,000). viability, % at 10 µM. AID 598, 2007;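 active = viability at or below 40%; inactive = viability above 40%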;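 also: multidrug resistant small cell line overexpressing MRP-1 efflux transporter; 100% = mean luminescence of untreated control wells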
HUVEC prolif 384 = inhibitors of HUVEC proliferation, primary screen, cell-based, 384-well | CellTiter-Glo luminescence, 72 h; hits give low values | viability, % at 10 µM (by protocol) | actives 1.1% (n = 86,000);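 active = viability at or below 30%; inactive = viability above 30%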;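 also: 100% = median luminescence of DMSO-only cell control wells on each plate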
Ecoli WT expand = growth inhibitors of wild-type E. coli, primary screen, strain BW25113, expanded library, OD600; OD600 absorbance; growth inhibition, % at 100 µM; actives 0.15% (n = 98,000); AID 710, 2007;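 active = growth inhibition above about 50% at one test dose, limit read from the data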;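 also: growth measured after 20 h incubation at 37 °C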
Active calls of the source: *. Compounds with a hit are over-represented: about 6.4% of the library has one in this group of screens.

CC(=O)c1cccc(NC(=O)CSc2nnc(-c3ccc(S(=O)(=O)N4CCCC4)cc3)o2)c1 was read as Jurkat tox 60K 2.0, Fibroblast inh 99.4, Ecoli tolC 2.5, H69AR inhibit 88.2, HUVEC prolif 384 107.5 and Ecoli WT expand -2.0.
`COc1ccc(/C(O)=C2/C(=O)C(=O)N(CC3CCCO3)C2c2cccc(OC)c2)cc1` (stereo not drawn) gave Jurkat tox 60K -7.8, Ecoli tolC 100.0* and Ecoli WT expand 0.0.
`CCCc1ccc(Oc2c(-c3ccc(O)c(C)c3O)n[nH]c2C)cc1` gave Jurkat tox 60K 13.1, Fibroblast inh 95.8, Ecoli tolC 47.7, H69AR inhibit 21.1*, HUVEC prolif 384 23.9* and Ecoli WT expand 10.0.
COC(=O)C1=C(C)N=c2s/c(=C3\C(=O)Nc4ccccc43)c(=O)n2C1c1ccccc1 (stereo not drawn) was read as Jurkat tox 60K -9.0, Fibroblast inh 81.8, Ecoli tolC 16.1, H69AR inhibit 0.9*, HUVEC prolif 384 3.3* and Ecoli WT expand -23.0.
`O=S(=O)(c1ccccc1)N1CCN(c2cc(-c3ccccc3)nc3ncnn23)CC1` gave Jurkat tox 60K 14.0, Fibroblast inh 92.7, Ecoli tolC 10.5, H69AR inhibit 56.3, HUVEC prolif 384 72.8 and Ecoli WT expand -7.0.
Screening CCCn1c(=O)n(C)c(=O)c2c(SCC(=O)NCc3ccco3)nc(C3CC3)nc21 returned Fibroblast inh 93.8, H69AR inhibit 40.6, HUVEC prolif 384 83.0 and Ecoli WT expand -1.0.
Screening COc1cc2c(cc1OC)CN(C(=O)CCCOc1ccc(Cl)cc1Cl)CC2 returned Fibroblast inh 103.2, H69AR inhibit 95.8, HUVEC prolif 384 107.0 and Ecoli WT expand -25.0.
Screening COc1cc2[nH]c(=O)n(CCC(=O)N3CCN(c4cc(Cl)ccc4C)CC3)c(=O)c2cc1OC returned Fibroblast inh 3.0*, Ecoli tolC 20.4, H69AR inhibit 0.5*, HUVEC prolif 384 2.0* and Ecoli WT expand 1.0.
Screening CCOC(=O)c1ccccc1NC(=O)CSc1nnnn1C1CCCCC1 returned Jurkat tox 60K 5.1, Fibroblast inh 94.5, Ecoli tolC 72.2*, H69AR inhibit 78.1, HUVEC prolif 384 90.6 and Ecoli WT expand -11.0.
CC(C)(C)Nc1nc(NC(C)(C)C)nc(-n2ccnc2)n1 was read as Jurkat tox 60K 2.8, Fibroblast inh 90.0, Ecoli tolC 43.5, H69AR inhibit 30.7*, HUVEC prolif 384 97.7 and Ecoli WT expand -12.0.
O=C(COc1ccc(S(=O)(=O)N2CCCCC2)cc1)NCc1cccnc1 was read as Fibroblast inh 104.6, H69AR inhibit 89.0, HUVEC prolif 384 95.2 and Ecoli WT expand 2.0.
`CC1=NN(C(=O)c2ccc(Cn3nc(C)cc3C)o2)C(O)(C(F)(F)F)C1` (stereo not drawn) gave Ecoli WT expand 6.0.
Screening CCOC(=O)c1cc2c(=O)n3cccc(C)c3nc2n(Cc2ccco2)c1=NC(=O)c1ccccc1 returned Fibroblast inh 95.5, H69AR inhibit 24.7*, HUVEC prolif 384 78.9 and Ecoli WT expand -8.0.
`CCCc1cc(-c2n[nH]c(C)c2-c2ccc(C(=O)OCC)o2)c(O)cc1O` gave Fibroblast inh 72.5, Ecoli tolC 30.6, H69AR inhibit 48.3, HUVEC prolif 384 66.8 and Ecoli WT expand 17.0.
`Cc1ccc(S(=O)(=O)n2nc(C)cc2C)cc1` gave Fibroblast inh 97.0, H69AR inhibit 88.7, HUVEC prolif 384 79.9 and Ecoli WT expand -6.0.
Screening Cc1cccc(CSc2nnc(-c3cccs3)n2Cc2ccco2)c1 returned Fibroblast inh 101.8, H69AR inhibit 90.5, HUVEC prolif 384 92.4 and Ecoli WT expand -12.0.
For Fc1cccc(-c2cc3nc4c(c(N5CCOCC5)n3n2)CCCC4)c1 the results were Jurkat tox 60K 1.1, Fibroblast inh 94.0, Ecoli tolC 100.0*, H69AR inhibit 63.2, HUVEC prolif 384 92.2 and Ecoli WT expand -7.0.
`O=C1CCCCCN1Sc1ccccc1` gave Jurkat tox 60K 11.6, Fibroblast inh 79.3, Ecoli tolC 7.3, H69AR inhibit 3.0*, HUVEC prolif 384 69.0 and Ecoli WT expand 1.0.

Screening results: PubChem, several laboratories
